This sample holds only a part of the variants without activity.
B1: tRNA (parent)
chain: GUUCCGUUGGCGUAAUGGUAACGCGUCUCCCUCCUAAGGAGAAGACUGCGGGUUCGAGUCCCGUACGGAACG

Variants of: B1
Assay: yeast fitness relative to wild type (ratio to wild type); higher = fitter; tRNA-Arg(CCU), competitive growth, 37 C, YPD
Method in brief: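 Amplicons of the tRNA-Arg(CCU) gene were sequenced, 100-nucleotide paired-end, from the start population and from each end population of a pooled yeast competition. The competition, in six parallel replicates, lasted 24 hours in YPD at 37°C. Fitness relative to wild type was calculated from changes in genotype frequencies. Genotypes had to have ≥ 100 starting reads, and estimates < 0.5 were set to 0.5.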

Row | Variant | yeast fitness
1 | GUUCCGUUGACGUAAUGCUAACGUGUCUCGCUCCUAAGGAGAAGACUGCGGGUUCGAGUCCUGUACGGAACG [G10A G18C C24U C30G C62U] | ≤ 0.5
2 | GUUCCGUUGGCGUAAUGGUAAUGCGUCUCCCUCCUAAGGUGAGGACUGCGGGUUCGAGUCCCGUUCGGAACG [C22U A40U A43G A65U] | 0.536
3 | GUUCCGUUGGCGUAAUGGUAACGCGGCUCCCCCCUAAGGAGAAGACUGCGGGUUCGAGUCCCGUACGGAACG [U26G U32C] | 0.821
4 | GUUCCGUUGGCGUAGCGGUAACGCGUCUCCCUCUUAAGGAGAACACUGCGGGUUCGAGUCCCGUACGGAACG [A15G U16C C34U G44C] | ≤ 0.5
5 | GUUCCGUUGGCGUAAUGGUAACGCGUCUCCCUCGUAAGGAGAAGACUGCGGGUUGGAGCUCCGUACGGAACG [C34G C55G U59C C60U] | ≤ 0.5
6 | GUUCCGUUGGCGUAAUGGUAACACGACUCUCUCCUAAGGUGAAAACUGCGGGUUCGAGACCCGUACGGAACG [G23A U26A C30U A40U G44A U59A] | ≤ 0.5
7 | GUUCCGUUGGCGUAAUGGUAACGCGUCUCCCUCCUAAGGAGAAGACUGCGGGUUCGAGUUCCGUACGGACCG [C60U A70C] | 0.732
8 | GUUCCGUUGGCGUAAUGGUAACGCGUCUCCCUUCUAAAGAGAAGACUGCGGGUUCGAGUGCCGCACGGAACG [C33U G38A C60G U64C] | ≤ 0.5
9 | GAUCCGUUGGAGUAAUGGUAACGGGUCUCCCUCCUAAGGAGAAGACGGCGGGUUCGAGUCCCGUACGGAACG [U2A C11A C24G U47G] | ≤ 0.5
10 | GUUCCGUUGGCGUAAUGGUAACGCGUCUCCCUCCAAAGGAGAAGACUGCGGGUUCGAGUCACGUACGGAUCG [U35A C61A A70U] | ≤ 0.5
11 | GUUCCGUUGGCGUUAUGGUAACGCGUCUCCCUCCUAAGGUGAAGACUGCGGGUUCGAGUCCCGUACAGAACG [A14U A40U G67A] | 0.539
12 | GUUCCCUUGGCGUAAUGGUAACGCGUCUCCCUCCUAAGGAGAAGACUGCGCGUUCGAGUCCCGUACGGAACG [G6C G51C] | 0.596
13 | GUUCCGUUGGCGUAAUGGUAGCGCGUCUCCCUCCUAAGGAGAAGACUGCGGGUUCGAGUCCCGUACUGAACG [A21G G67U] | 0.87
14 | GUUCCGUUGGCCUAAUGGUAGCGCGCCUCCUUCCUAAGGAGAAGACUGCGGGUUCGAGUCCCGUACGGAACG [G12C A21G U26C C31U] | ≤ 0.5
15 | GUUCCGUUGGCGUAAUGGUAACGCGUCUCCCUCCUAAGGAGAUGACUGCGGGUUCGAGUCCCGUAUGGAACG [A43U C66U] | 0.829
16 | GUUCGGUUGGCGUAAUGGUAUCGCGUCUCCCUCCUAAGGAGAAGACUGUGGGUUCGAGUCCCGUACGGAACG [C5G A21U C49U] | ≤ 0.5
17 | GUUCCGUUGGCGUAAUGGUAACGCGUCUCCCUCCUAAGGAGAAGACUGCGGGUUCGAGCCCCGUAGGGAACG [U59C C66G] | 0.668
18 | GUUCCGUUGGCGUAAUGGUAAUGCGUCUCCGUCCUAAGGAGAAGACUGCGCGUUCGAGUCCAGUACGGAACG [C22U C31G G51C C62A] | ≤ 0.5
19 | GUUCCGUUGGCAUACUGGUAACGCGUGUCCCUCCUAAGGAGAAGACUGGGGGUUCGAGUCCCGUACGGAACG [G12A A15C C27G C49G] | ≤ 0.5

Row | Variant | yeast fitness
20 | GGUCCGUUGGCGUAAUGGUUACGCGUCUCCCUCCUAAGGAGAUGACUGCGGGUUCGAGUCCCGUACGGAACG [U2G A20U A43U] | 0.594
21 | GUUCCGCUGGCGUAAUGGUAACGCGUCUCCCUCCUAAGGAGAAGAUUGCGGGUUCGAGUCCCGUACGGUACG [U7C C46U A69U] | 0.842
22 | GUUCCGUUGGCGUAAUGGUUCCGCGUAUCCCUCCUAAGGAGAAGACUGCGGGUUCGAGUCCCGUACGAAACG [A20U A21C C27A G68A] | ≤ 0.5
23 | GUUCUGUUGGCGUAAUGGUAACGCGUCUCCCUCCUAAGGUGAAGACUGCGGGUUCAAGUCCCGUACCGAACG [C5U A40U G56A G67C] | ≤ 0.5
24 | GUACCGUUGGCGUACUGGUAACGCGUCUCCCUCCUAAGGAGAAGACUGCGGGUUCGAGUCCCGUAUGGAACG [U3A A15C C66U] | 0.659
25 | GUUCCGUUGGCGUAAUGGUAACGCGUUUGCCUCCUAAGGAGAAGAAUGCGGGUUCGAGUCCCGUACGGAACG [C27U C29G C46A] | 0.539
26 | GUUCCGUUGGCGUAAUGGUAACGCAUGUCCCUCCUAAGGAGAAGACUGCGGGUUCGAGUCCCGUACCGAACG [G25A C27G G67C] | ≤ 0.5
27 | GUUCCGUUGGGGUAAAGGUAACGCGUCUCCAUCCUAAGGAGGAGACUGCGGGUUCGAGUCCCGUACGGAACG [C11G U16A C31A A42G] | 0.573
28 | GUCCCGUUGGCGUAAUGGUAACGCGUCUCCCUCCUAAGGAGAAGUCUGCGGGUUCGAGUCCCGUACGGAACG [U3C A45U] | 0.999
29 | GUUCCAUUGGCGUAAUGGUAACGCAUCUCCCUCCUAAGGAGAAGACUGCGGGUUCGAGCCCCGUACGGAACG [G6A G25A U59C] | ≤ 0.5
30 | GUUCCGUUCGCGUAAUGGUAGCGCGUCUCCCUCCUAAGGAGAAGACUGCGGGUUCGAGUCCCGUACGGAACG [G9C A21G] | 0.669
31 | GUUCCGUUGGCGUAAUGGUAACGCGUCUCCCUACUAAGGAGAAGACUGCGGGUUCCAGUCCCGUACGGACCG [C33A G56C A70C] | 0.574
32 | GUUCCGUUCGGGUAAUGGUAACGCGUCUCCCUCCUAAGGAGAAGACUGCGGGUUCGAAUCCCGUACGGAACG [G9C C11G G58A] | ≤ 0.5
33 | GUUCCGUAGGCGUAAUGGUAACGCGUCUACCUCCUAAGAAGAAGACUGCGGGUUCGAGUCCCGUACGGAACG [U8A C29A G39A] | ≤ 0.5
34 | GUUCCGUUGGCGUAAUGGUAACGUGUCUCCCUCCUAAGGAGAAGACUGCGGGUUCGAGUCCCGAACGGAACG [C24U U64A] | 0.822
35 | GUUCCGUUGGCGUAAUGGUAAUGCGUCUCCCUCCUAAGGAGAAGACUGCGCGUUCGAGUCCCGUUCGGAACG [C22U G51C A65U] | ≤ 0.5
36 | GUCCCGUUGGCGAAAUGGUCACGCGUCUCGAUCCUAAGGAGAAGACUGCGGGUUCGAGUCCCGUACCGAACG [U3C U13A A20C C30G C31A G67C] | ≤ 0.5
37 | GUUCCGUUGGCGCAAUGGUAACGCGCCUCCCUCCUAAGGAGAAGACUGCGGGUUCGAGUCCCGUCCGGAACG [U13C U26C A65C] | 0.661
38 | GUUCCGUCGGCGUAAUGGUAUCGCGUCUCCCUCCUAAGGAGAAGACUGCGGGUUCGAGUCCCGUACGGUACG [U8C A21U A69U] | 0.527

From the RNAGym collection of RNA variant scans (doi:10.1126/science.aae0568)
